The test system of one data set is Vero. Briefly: Cytotoxicity against african green monkey Vero cells assessed as cell viability after 48 hrs by neutral red uptake assay. The class given is cell-based. The settings on record: chlorocebus sabaeus. The method, boiled down: (§1)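 Neutral red uptake assay on human cancer lines (SK-MEL, KB, BT-549, SK-OV-3) and noncancerous mammalian cells (VERO, LLC-PK1). Highest tested concentration was 10 µg/mL.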

Another data set deals with Nakaseomyces glabratus. Put plainly: Antifungal activity against Candida glabrata assessed as growth inhibition. The class given is functional, organism-based.
Data set [1] can be described thus: Selectivity index, ratio of cytotoxicity against pig LLC-PK1 cells to IC50 for Cryptococcus neoformans ATCC 90113. The class given is toxicity, cell-based. The conditions noted are these: read-out: Selectivity Index.
A further data set concerns Pichia kudriavzevii. Briefly: Antifungal activity against Candida krusei assessed as growth inhibition. Type of data set: functional, organism-based.
For the next data set, the system named is Escherichia coli. Put plainly: Antibacterial activity against Escherichia coli ATCC 35218 assessed as growth inhibition after 16-20 hrs by CLSI method. Type of data set: functional, organism-based.
In a further data set the test system is Candida albicans. Put plainly: Antifungal activity against Candida albicans assessed as growth inhibition. The class given is functional, organism-based.
In the next data set the test system is Cryptococcus neoformans. Put plainly: Antifungal activity against Cryptococcus neoformans ATCC 90113 assessed as growth inhibition after 70-74 hrs by CLSI method. Type of data set: functional, organism-based. The conditions noted are these: Cryptococcus neoformans, ATCC 90113; for IC50: read-out: IC50.
A further data set concerns BT-549. Put plainly: Cytotoxicity against human BT549 cells assessed as cell viability after 48 hrs by neutral red uptake assay. The class given is cell-based. The conditions noted are these: bt-549, 48 h. The method, boiled down:
as §1

For a further data set, the system named is LLC-PK1. Put plainly: Cytotoxicity against pig LLC-PK1 cells assessed as cell viability after 48 hrs by neutral red uptake assay. The class given is cell-based, Sus scrofa. The conditions noted are these: llc-pk1, 48 h. The method, boiled down:
as §1

Data set [2] in a line: Selectivity index, ratio of cytotoxicity against human BT549 cells to IC50 for Cryptococcus neoformans ATCC 90113. The conditions noted are these: read-out: Selectivity Index. Type of data set: toxicity, cell-based, BT-549.
A further data set concerns KB. Briefly: Cytotoxicity against human KB cells assessed as cell viability after 48 hrs by neutral red uptake assay. The class given is cell-based. The method, boiled down: as §1
The next data set concerns Aspergillus fumigatus. Briefly: Antifungal activity against Aspergillus fumigatus assessed as growth inhibition. Type of data set: functional, organism-based.
Another data set has as its system SK-MEL. Put plainly: Cytotoxicity against human SK-MEL cells assessed as cell viability after 48 hrs by neutral red uptake assay. The class given is cell-based. The method, boiled down:
as §1

The test system of another data set is SK-OV-3. Put plainly: Cytotoxicity against human SKOV3 cells assessed as cell viability after 48 hrs by neutral red uptake assay. The class given is cell-based. The conditions noted are these: sk-ov-3, 48 h. The method, boiled down:
as §1

The nature of data set [3]: Selectivity index, ratio of cytotoxicity against human SK-MEL cells to IC50 for Cryptococcus neoformans ATCC 90113. The class given is toxicity, cell-based. The conditions noted are these: read-out: Selectivity Index.
Data set [4] can be described thus: Selectivity index, ratio of cytotoxicity against african green monkey Vero cells to IC50 for Cryptococcus neoformans ATCC 90113. The class given is toxicity, cell-based. The settings on record: read-out: Selectivity Index.
Data set [5] can be described thus: Selectivity index, ratio of cytotoxicity against human KB cells to IC50 for Cryptococcus neoformans ATCC 90113. The class given is toxicity, cell-based. The settings on record: read-out: Selectivity Index.
Data set [6] in a line: Selectivity index, ratio of cytotoxicity against human SKOV3 cells to IC50 for Cryptococcus neoformans ATCC 90113. The class given is toxicity, cell-based, SK-OV-3. The settings on record: read-out: Selectivity Index.

Each structure is given as a SMILES string. ≈ marks a conversion by molar mass, not a printed value. Calls of active or inactive are those of the source.

Turning to `COC(=O)[C@H](CCCNC(=N)N)NC(=O)[C@H](Cc1c[nH]c(-c2ccc(-c3ccccc3)cc2)n1)NC(=O)OC(C)(C)C`, the Activity in the data set with Vero, in the data set on BT-549, with LLC-PK1, with KB, in the data set with SK-MEL and in the data set on SK-OV-3 was greater than 10 µg/mL in each case. Further, the “growth inhibition (GI)” value in the data set on Nakaseomyces glabratus, in the data set with Pichia kudriavzevii, with Escherichia coli, in the data set on Candida albicans and in the data set with Aspergillus fumigatus was “inactive” in each case. In addition, the selectivity ratio in [1], in [2], in data set [3], in data set [4], in data set [5] and in data set [6] was greater than 2 each time. Further, in the data set with Cryptococcus neoformans, the MFC was 10 µg/mL (≈ 17.3 µM). For the same compound, the MIC in the data set with Cryptococcus neoformans is 10 µg/mL (≈ 17.3 µM). Moreover, the IC50 in the data set on Cryptococcus neoformans came out at 4.91 µg/mL (≈ 8.5 µM).
Take `Cc1ccc(-c2nc(C[C@H](NC(=O)OC(C)(C)C)C(=O)N[C@@H](CCCNC(=N)N)C(=O)NCc3ccccc3)c[nH]2)cc1`: the Activity in the data set on Vero, with BT-549, in the data set with LLC-PK1, in the data set with KB, with SK-MEL and in the data set with SK-OV-3 was greater than 10 µg/mL throughout. For the same compound, the “growth inhibition (GI)” value in the data set on Nakaseomyces glabratus, in the data set with Pichia kudriavzevii, in the data set with Escherichia coli, in the data set on Candida albicans and in the data set on Aspergillus fumigatus was “inactive” throughout. Also, the selectivity ratio in data set [1], in [2], in [3], in [4], in [5] and in data set [6] was greater than 1.7 throughout. For the same compound, the MFC in the data set on Cryptococcus neoformans was found to be 10 µg/mL (≈ 16.9 µM). In addition, the MIC in the data set with Cryptococcus neoformans came to 10 µg/mL (≈ 16.9 µM). For the same compound, the half-maximal inhibitory concentration (IC50) in the data set on Cryptococcus neoformans is 6.04 µg/mL (≈ 10.2 µM).
As for `Cc1ccc(-c2nc(C[C@H](NC(=O)[C@@H](N)Cc3c[nH]c4ccccc34)C(=O)NCc3ccccc3)c[nH]2)cc1`, the Activity in the data set on Vero, with BT-549, in the data set with LLC-PK1, in the data set with KB, with SK-MEL and with SK-OV-3 was greater than 10 µg/mL each time. Further, the “growth inhibition (GI)” value with Nakaseomyces glabratus, with Pichia kudriavzevii, in the data set with Escherichia coli, in the data set on Candida albicans and with Aspergillus fumigatus was “inactive” each time. Further, the selectivity ratio in [1], in data set [2], in data set [3], in data set [4], in [5] and in data set [6] was greater than 1.3 throughout. For the same compound, in the data set on Cryptococcus neoformans, the MIC turned out to be 20 µg/mL (≈ 38.4 µM). The 50% inhibitory concentration (IC50) in the data set on Cryptococcus neoformans amounted to 7.84 µg/mL (≈ 15.1 µM).
With `COC(=O)[C@H](CCCNC(=N)N)NC(=O)[C@H](Cc1c[nH]c(-c2cccc3ccccc23)n1)NC(=O)OC(C)(C)C`, the Activity with Vero, in the data set with BT-549, in the data set on LLC-PK1, with KB, in the data set on SK-MEL and in the data set on SK-OV-3 was greater than 10 µg/mL throughout. In addition, the “growth inhibition (GI)” value in the data set with Nakaseomyces glabratus, in the data set with Pichia kudriavzevii, in the data set on Escherichia coli, in the data set with Candida albicans and with Aspergillus fumigatus was “inactive” in each case. Besides, the selectivity ratio in data set [1], in data set [2], in [3], in data set [4], in data set [5] and in data set [6] was greater than 8 throughout. In addition, in the data set with Cryptococcus neoformans, the MFC amounted to 2.5 µg/mL (≈ 4.53 µM). Moreover, the MIC in the data set with Cryptococcus neoformans is 2.5 µg/mL (≈ 4.53 µM). For the same compound, in the data set on Cryptococcus neoformans, the IC50 stood at 1.25 µg/mL (≈ 2.27 µM).
With `COC(=O)[C@H](Cc1c[nH]c(-c2ccccc2)n1)NC(=O)[C@@H](N)Cc1c[nH]c2ccccc12`, the Activity with Vero, with BT-549, in the data set on LLC-PK1, in the data set with KB, in the data set on SK-MEL and in the data set on SK-OV-3 was greater than 10 µg/mL in each case. Further, the “growth inhibition (GI)” value in the data set on Nakaseomyces glabratus, in the data set with Pichia kudriavzevii, in the data set with Escherichia coli, in the data set on Candida albicans and in the data set on Aspergillus fumigatus was “inactive” in each case. Besides, the selectivity ratio in data set [1], in data set [2], in data set [3], in [4], in data set [5] and in data set [6] was greater than 1.3 throughout. The MFC in the data set with Cryptococcus neoformans turned out to be 20 µg/mL (≈ 46.4 µM). For the same compound, the MIC with Cryptococcus neoformans was determined as 20 µg/mL (≈ 46.4 µM). In the data set on Cryptococcus neoformans, the IC50 was 7.97 µg/mL (≈ 18.5 µM).
Consider `COC(=O)[C@H](CCCNC(=N)N)NC(=O)[C@@H](N)Cc1c[nH]c(-c2ccc(-c3ccccc3)cc2)n1`, for which the Activity with Vero, in the data set on BT-549, in the data set on LLC-PK1, in the data set on KB, in the data set with SK-MEL and in the data set with SK-OV-3 was greater than 10 µg/mL throughout. Moreover, the “growth inhibition (GI)” value in the data set on Nakaseomyces glabratus, with Pichia kudriavzevii, in the data set on Escherichia coli, in the data set with Candida albicans and in the data set with Aspergillus fumigatus was “inactive” in each case. Besides, the selectivity ratio in [1], in data set [2], in data set [3], in data set [4], in [5] and in [6] was greater than 1.8 throughout. Further, in the data set on Cryptococcus neoformans, the MFC was 10 µg/mL (≈ 20.9 µM). Besides, the minimum inhibitory concentration (MIC) in the data set with Cryptococcus neoformans turned out to be 10 µg/mL (≈ 20.9 µM). Also, the half-inhibitory concentration (IC50) with Cryptococcus neoformans was found to be 5.49 µg/mL (≈ 11.5 µM).
Consider `Cc1ccc(-c2nc(C[C@H](N)C(=O)N[C@@H](CCCNC(=N)N)C(=O)NCc3ccccc3)c[nH]2)cc1`, for which the Activity with Vero, with BT-549, with LLC-PK1, in the data set on KB, with SK-MEL and in the data set with SK-OV-3 was greater than 10 µg/mL throughout. Moreover, the “growth inhibition (GI)” value in the data set with Nakaseomyces glabratus, in the data set with Pichia kudriavzevii, in the data set with Escherichia coli, with Candida albicans and in the data set with Aspergillus fumigatus was “inactive” throughout. In addition, the selectivity ratio in data set [1], in [2], in data set [3], in data set [4], in [5] and in data set [6] was greater than 4.7 each time. Moreover, the MFC in the data set on Cryptococcus neoformans came out at 2.5 µg/mL (≈ 5.1 µM). Further, the MIC in the data set on Cryptococcus neoformans was determined as 2.5 µg/mL (≈ 5.1 µM). The IC50 in the data set on Cryptococcus neoformans came to 2.11 µg/mL (≈ 4.3 µM).
For the compound `CC(C)(C)OC(=O)N[C@@H](Cc1c[nH]c(-c2ccccc2)n1)C(=O)N[C@@H](CCCNC(=N)N)C(=O)NCc1ccccc1`, the Activity in the data set on Vero, in the data set on BT-549, in the data set on LLC-PK1, with KB, in the data set with SK-MEL and in the data set on SK-OV-3 was greater than 10 µg/mL in each case. Also, the “growth inhibition (GI)” value with Nakaseomyces glabratus, in the data set on Pichia kudriavzevii, in the data set on Escherichia coli, in the data set with Candida albicans and with Aspergillus fumigatus was “inactive” each time. Also, the selectivity ratio in data set [1], in [2], in data set [3], in data set [4], in [5] and in data set [6] was greater than 3.9 each time. The MFC with Cryptococcus neoformans was 5 µg/mL (≈ 8.67 µM). Moreover, in the data set with Cryptococcus neoformans, the MIC came to 5 µg/mL (≈ 8.67 µM). In addition, the half-inhibitory concentration (IC50) in the data set with Cryptococcus neoformans came out at 2.56 µg/mL (≈ 4.44 µM).

One may read the MFC as the smallest concentration meeting the test's criterion for killing the fungus. One may read the MIC as the lowest concentration that inhibits growth of the organism. As a reminder, the IC50 is the point on the concentration scale where inhibition reaches its midpoint.

The record behind these values is ChEMBL document CHEMBL3132745, “Synthesis and Antimicrobial Activities of His(2-aryl)-Arg and Trp-His(2-aryl) Classes of Dipeptidomimetics” (Medchemcomm, 2014).
